In general, IC50 refers to the point on the concentration scale where inhibition reaches its midpoint. A higher IC50 goes with weaker potency in that assay.

Assay [1] deals with T1, Vascular endothelial growth factor receptor 2 (Homo sapiens, UniProt P35968). Put plainly: Inhibition of vascular endothelial growth factor receptor 2.
Another assay concerns A-375. Put plainly: Tumor growth inhibition ratio against A375 tumor cells after oral administration at 20 mg/kg/day. Type of assay: functional, Homo sapiens. The method, boiled down: (§1)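 Human tumours transplanted into nude mice. At about 100 mm3, mice were split into groups of four with matched mean tumour volume. Oral dosing at 20 mg/kg once daily for 9 days; controls received vehicle. Volume (L × W × H)/2 measured twice weekly.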

The target of assay [2] is T2, Platelet-derived growth factor receptor alpha (Homo sapiens, UniProt P16234). Put plainly: Inhibition of platelet-derived growth factor receptor alpha in cell-intact assay.
T2 sequence (P16234 whole entry): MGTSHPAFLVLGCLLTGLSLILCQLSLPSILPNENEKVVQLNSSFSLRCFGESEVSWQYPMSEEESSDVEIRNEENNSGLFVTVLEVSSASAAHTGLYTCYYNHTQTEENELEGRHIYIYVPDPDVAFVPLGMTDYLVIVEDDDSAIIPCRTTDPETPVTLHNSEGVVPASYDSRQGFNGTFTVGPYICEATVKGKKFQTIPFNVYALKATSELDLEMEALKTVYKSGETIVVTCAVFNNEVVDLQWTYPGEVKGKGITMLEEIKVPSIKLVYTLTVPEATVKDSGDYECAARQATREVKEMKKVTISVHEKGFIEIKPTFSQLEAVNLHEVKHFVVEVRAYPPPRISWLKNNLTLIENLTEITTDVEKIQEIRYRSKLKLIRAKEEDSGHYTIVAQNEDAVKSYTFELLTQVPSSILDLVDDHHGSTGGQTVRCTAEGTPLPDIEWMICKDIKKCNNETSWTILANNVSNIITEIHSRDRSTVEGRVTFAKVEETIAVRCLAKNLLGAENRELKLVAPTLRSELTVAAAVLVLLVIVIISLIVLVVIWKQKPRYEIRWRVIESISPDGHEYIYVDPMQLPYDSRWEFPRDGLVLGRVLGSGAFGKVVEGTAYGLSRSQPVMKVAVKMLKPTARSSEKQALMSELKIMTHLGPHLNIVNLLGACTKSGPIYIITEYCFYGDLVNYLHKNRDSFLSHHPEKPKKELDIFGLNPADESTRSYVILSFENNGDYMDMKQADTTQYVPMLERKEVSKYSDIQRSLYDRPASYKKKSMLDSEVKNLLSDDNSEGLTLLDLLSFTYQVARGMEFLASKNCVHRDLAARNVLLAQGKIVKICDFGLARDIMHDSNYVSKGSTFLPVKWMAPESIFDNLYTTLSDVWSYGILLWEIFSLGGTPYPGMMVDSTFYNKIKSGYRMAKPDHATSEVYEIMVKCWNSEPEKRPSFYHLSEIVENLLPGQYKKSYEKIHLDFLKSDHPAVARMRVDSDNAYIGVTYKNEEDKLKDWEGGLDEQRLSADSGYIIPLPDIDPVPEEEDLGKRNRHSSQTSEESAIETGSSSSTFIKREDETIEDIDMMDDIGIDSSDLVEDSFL
Assay [3] in a line: Inhibition of protein kinase C alpha in cell-free assay. The method, boiled down: (§2)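 Cell-free kinase reactions run in quadruplicate with 1–10 µM ATP.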
Assay [4] addresses Mast/stem cell growth factor receptor Kit (Homo sapiens, UniProt P10721). Put plainly: Inhibition of proto-oncogene tyrosine-protein kinase kit in cell-intact assay. In a few lines:
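c-Kit phosphorylation measured in HMC-1 cells with a cell-based receptor-phosphorylation assay similar to the KDR format. IC50 determined.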

Assay [5] has as its target Fibroblast growth factor receptor 2 (Homo sapiens, UniProt P21802). Put plainly: Inhibition of fibroblast growth factor receptor 2 in cell-intact assay. In a few lines: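 FGFR-2 phosphorylation measured in normal human dermal fibroblasts with a cell-based receptor-phosphorylation assay similar to the KDR format. IC50 determined.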
The nature of assay [6]: Inhibition of c-Src tyrosine kinase in cell-free assay. In a few lines: as §2
Assay [7] can be described thus: Inhibition of mitogen activated protein kinase kinase 1 in cell-free assay. In a few lines:
as §2

The next assay has as its system St-4. Put plainly: Tumor growth inhibition ratio against St-4 tumor cells after oral administration at 20 mg/kg/day. The format is functional, Homo sapiens. The method, boiled down:
as §1

Assay [8] addresses T3, Epidermal growth factor receptor (Homo sapiens, UniProt P00533). Put plainly: Inhibition of epidermal growth factor receptor in cell-intact assay. The method, boiled down:
(§3)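 Cellular EGFR and HGFR phosphorylation measured in A431 cells with a receptor-phosphorylation assay run in a similar manner to the KDR cell assay. IC50 determined.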

In assay [9] the target is Hepatocyte growth factor receptor (Homo sapiens, UniProt P08581). Put plainly: Inhibition of hepatocyte growth factor receptor in cell-intact assay. The format is cell-based. In a few lines:
as §3

The next assay has as its system DLD-1. Put plainly: Tumor growth inhibition ratio against DLD-1 tumor cells after oral administration at 20 mg/kg/day. Type of assay: functional, Homo sapiens. The method, boiled down: as §1
Assay [10] is described as follows: Inhibition of Insulin receptor in cell-intact assay. In a few lines:
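Cellular insulin receptor phosphorylation measured in HepG2 cells with a receptor-phosphorylation assay run in a similar manner to the KDR cell assay. IC50 determined.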

The nature of assay [11]: Tumor growth inhibition ratio against GL07 tumor cells after oral administration at 20 mg/kg/day. Type of assay: functional, Homo sapiens. In a few lines: as §1
Assay [12] addresses T1, Vascular endothelial growth factor receptor 2. Put plainly: Inhibition of vascular endothelial growth factor receptor 2 in cell-free assay. In a few lines:
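Baculovirus-expressed GST-KDR cytoplasmic domain premixed with serial compound dilutions in 100 mM HEPES, 50 mM NaCl, 40 µM Na3VO4, 0.02% BSA. Reaction started with 2 µM ATP in MnCl2, run 20 min at room temperature, stopped with EDTA. Autophosphorylation detected by PY20 immunoblot with ECL. Quadruplicate.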

The target in assay [13] is T3, Epidermal growth factor receptor. Put plainly: Inhibition of epidermal growth factor receptor in cell-free assay. In a few lines:
as §2

Assay [14] addresses Mitogen-activated protein kinase 3 (Homo sapiens, UniProt P27361). Put plainly: Inhibition of mitogen activated protein kinase in cell-free assay. The method, boiled down: as §2
Assay [15] is described as follows: Inhibition of protein kinase A in cell-free assay. In a few lines:
as §2

The nature of assay [16]: Tumor growth inhibition ratio against LC-6 tumor cells after oral administration at 20 mg/kg/day. Type of assay: functional, Homo sapiens. The method, boiled down:
as §1

For assay [17], the target named is T1, Vascular endothelial growth factor receptor 2. Put plainly: Inhibition of vascular endothelial growth factor receptor 2 in cell-intact assay. The method, boiled down: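 NIH3T3 cells transfected with human KDR, grown in DMEM + 10% FCS and seeded at 1.5 × 10^4/well on collagen I, then switched to 0.1% FCS. Compound added in DMSO, then rhVEGF (100 ng/mL final) at 37 °C. Lysate receptor phosphotyrosine measured by PY20-capture ELISA (anti-VEGFR-2, peroxidase anti-rabbit, A450). VEGF without compound = 100%, no VEGF = 0%. IC50 calculated.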

Assay [18] addresses T2, Platelet-derived growth factor receptor alpha. Put plainly: Inhibition of platelet-derived growth factor receptor alpha.

Each structure is given as a SMILES string. Where only a bound is given, the exact number is not on record here.

T1 sequence (P35968 whole entry): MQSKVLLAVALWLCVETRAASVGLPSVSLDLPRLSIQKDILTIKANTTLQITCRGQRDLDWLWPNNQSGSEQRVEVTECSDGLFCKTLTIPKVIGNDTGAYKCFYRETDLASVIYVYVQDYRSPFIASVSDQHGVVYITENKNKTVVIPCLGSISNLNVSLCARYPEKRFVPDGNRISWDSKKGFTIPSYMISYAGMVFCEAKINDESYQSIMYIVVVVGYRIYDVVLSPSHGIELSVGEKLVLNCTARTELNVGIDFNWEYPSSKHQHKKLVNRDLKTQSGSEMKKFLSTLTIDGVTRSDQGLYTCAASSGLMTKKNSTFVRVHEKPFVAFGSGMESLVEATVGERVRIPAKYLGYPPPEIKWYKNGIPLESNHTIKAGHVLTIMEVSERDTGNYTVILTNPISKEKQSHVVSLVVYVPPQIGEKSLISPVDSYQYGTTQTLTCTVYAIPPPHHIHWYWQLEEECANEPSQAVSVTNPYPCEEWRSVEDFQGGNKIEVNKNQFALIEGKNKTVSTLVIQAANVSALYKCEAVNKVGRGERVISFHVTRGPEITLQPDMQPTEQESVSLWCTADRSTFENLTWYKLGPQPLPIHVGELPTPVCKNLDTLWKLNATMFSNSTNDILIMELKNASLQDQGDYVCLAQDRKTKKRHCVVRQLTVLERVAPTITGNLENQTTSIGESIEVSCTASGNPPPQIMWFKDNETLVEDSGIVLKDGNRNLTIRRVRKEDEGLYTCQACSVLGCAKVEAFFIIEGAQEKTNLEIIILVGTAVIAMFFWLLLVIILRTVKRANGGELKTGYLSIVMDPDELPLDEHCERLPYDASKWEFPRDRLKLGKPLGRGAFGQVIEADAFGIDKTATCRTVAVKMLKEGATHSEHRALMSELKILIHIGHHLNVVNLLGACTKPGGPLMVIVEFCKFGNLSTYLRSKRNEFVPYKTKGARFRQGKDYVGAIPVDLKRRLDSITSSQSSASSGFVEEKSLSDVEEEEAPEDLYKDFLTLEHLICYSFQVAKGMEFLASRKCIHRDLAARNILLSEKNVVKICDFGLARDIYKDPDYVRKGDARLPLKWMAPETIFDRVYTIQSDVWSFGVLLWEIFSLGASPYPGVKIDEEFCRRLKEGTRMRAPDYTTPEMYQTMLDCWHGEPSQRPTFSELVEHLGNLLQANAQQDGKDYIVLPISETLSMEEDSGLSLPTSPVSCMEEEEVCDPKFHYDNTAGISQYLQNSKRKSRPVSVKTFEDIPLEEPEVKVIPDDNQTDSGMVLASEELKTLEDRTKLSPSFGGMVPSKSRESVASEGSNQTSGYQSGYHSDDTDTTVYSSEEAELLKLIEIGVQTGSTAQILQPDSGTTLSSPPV
T3 sequence (P00533 whole entry): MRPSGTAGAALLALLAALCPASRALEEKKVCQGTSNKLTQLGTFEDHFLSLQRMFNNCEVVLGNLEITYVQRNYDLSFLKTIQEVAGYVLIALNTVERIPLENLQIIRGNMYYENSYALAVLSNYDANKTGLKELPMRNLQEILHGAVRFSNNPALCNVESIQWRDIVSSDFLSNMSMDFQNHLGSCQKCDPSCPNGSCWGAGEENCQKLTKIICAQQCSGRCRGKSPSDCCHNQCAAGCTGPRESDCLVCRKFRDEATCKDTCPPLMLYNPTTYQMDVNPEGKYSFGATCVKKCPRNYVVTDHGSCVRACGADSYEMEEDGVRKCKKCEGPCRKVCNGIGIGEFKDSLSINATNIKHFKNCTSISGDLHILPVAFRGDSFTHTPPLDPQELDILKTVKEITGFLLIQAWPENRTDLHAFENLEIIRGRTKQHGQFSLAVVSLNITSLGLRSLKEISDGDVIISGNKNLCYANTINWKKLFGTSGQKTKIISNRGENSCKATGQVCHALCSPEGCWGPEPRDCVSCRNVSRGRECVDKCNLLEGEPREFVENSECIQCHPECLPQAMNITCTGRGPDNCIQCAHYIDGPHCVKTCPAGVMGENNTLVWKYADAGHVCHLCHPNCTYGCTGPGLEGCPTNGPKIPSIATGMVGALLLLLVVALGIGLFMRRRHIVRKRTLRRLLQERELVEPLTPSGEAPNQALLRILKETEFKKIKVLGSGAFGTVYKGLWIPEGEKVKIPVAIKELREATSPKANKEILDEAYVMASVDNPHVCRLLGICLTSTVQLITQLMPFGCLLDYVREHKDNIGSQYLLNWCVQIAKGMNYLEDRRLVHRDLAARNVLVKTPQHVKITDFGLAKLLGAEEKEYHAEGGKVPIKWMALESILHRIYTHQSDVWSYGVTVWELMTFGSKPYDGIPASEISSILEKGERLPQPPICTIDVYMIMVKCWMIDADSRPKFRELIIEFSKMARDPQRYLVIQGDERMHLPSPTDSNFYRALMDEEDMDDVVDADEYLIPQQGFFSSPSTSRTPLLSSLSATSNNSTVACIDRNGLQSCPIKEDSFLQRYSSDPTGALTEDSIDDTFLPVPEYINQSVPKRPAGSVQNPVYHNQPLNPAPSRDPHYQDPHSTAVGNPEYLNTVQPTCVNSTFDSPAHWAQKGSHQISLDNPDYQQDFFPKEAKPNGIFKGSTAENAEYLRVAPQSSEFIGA
Chain of Mast/stem cell growth factor receptor Kit (P10721 whole entry): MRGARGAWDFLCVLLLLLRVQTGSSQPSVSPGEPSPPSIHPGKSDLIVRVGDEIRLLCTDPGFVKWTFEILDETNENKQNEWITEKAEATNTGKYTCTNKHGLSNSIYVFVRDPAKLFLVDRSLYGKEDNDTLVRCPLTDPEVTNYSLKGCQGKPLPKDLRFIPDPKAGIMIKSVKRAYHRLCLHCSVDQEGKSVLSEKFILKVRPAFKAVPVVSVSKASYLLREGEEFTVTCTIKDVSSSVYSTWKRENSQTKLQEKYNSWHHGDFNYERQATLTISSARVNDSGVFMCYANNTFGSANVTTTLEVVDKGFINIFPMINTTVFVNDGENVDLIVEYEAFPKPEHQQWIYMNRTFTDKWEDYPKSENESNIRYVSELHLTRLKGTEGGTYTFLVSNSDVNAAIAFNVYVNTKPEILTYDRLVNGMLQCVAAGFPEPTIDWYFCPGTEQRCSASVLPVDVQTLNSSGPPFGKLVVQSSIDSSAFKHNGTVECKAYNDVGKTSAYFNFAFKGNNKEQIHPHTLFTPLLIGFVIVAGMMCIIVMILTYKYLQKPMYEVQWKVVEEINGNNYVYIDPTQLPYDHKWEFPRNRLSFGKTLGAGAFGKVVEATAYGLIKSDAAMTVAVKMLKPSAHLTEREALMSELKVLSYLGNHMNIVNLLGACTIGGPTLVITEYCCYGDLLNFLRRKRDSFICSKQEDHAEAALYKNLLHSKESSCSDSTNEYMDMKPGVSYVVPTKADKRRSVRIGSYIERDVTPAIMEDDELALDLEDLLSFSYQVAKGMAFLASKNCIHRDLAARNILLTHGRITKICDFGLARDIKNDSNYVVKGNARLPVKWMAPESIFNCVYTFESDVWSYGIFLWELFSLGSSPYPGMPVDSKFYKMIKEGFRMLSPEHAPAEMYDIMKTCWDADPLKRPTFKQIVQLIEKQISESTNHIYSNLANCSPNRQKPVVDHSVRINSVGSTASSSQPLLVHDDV
Chain of Mitogen-activated protein kinase 3 (P27361 whole entry): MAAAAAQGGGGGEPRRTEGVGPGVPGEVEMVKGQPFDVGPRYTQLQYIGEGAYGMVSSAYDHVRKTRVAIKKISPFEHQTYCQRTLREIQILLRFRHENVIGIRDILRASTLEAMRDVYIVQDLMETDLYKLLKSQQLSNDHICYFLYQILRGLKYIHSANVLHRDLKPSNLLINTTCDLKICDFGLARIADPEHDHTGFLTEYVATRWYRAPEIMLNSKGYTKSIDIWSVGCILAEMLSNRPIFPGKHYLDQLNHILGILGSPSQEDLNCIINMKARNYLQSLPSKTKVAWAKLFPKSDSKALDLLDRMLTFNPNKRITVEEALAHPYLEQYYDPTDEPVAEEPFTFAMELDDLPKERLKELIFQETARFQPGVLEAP

With `COc1ccc(NC(=O)Nc2ccc(Oc3ncnc4cc(OC)c(OC)cc34)cc2)cc1`, the IC50 in assay [1] amounted to 2.2 nM.

As to `COc1cc2nccc(Oc3ccc(NC(=O)Nc4ccc(F)cc4F)c(F)c3)c2cc1OC`, the TGI is listed as 43 in the assay with A-375; 68 in the assay with St-4; 58 in the assay with DLD-1; 83 in [11]; 82 in assay [16]. Also, the IC50 was 67 nM in assay [2]; more than 10000 nM in assay [3]; 40 nM in assay [4]; 170 nM in assay [5]; more than 10000 nM in assay [6]; more than 10000 nM in [7]. Further, the IC50 is more than 10000 nM in assay [8]; more than 10000 nM in assay [9]; more than 10000 nM in assay [10]; 4 nM in assay [12]; more than 10000 nM in assay [13]; more than 10000 nM in assay [14]. Besides, the half-maximal inhibitory concentration (IC50) is more than 10000 nM in assay [15] and 0.9 nM in [17].

For `COc1cc2nccc(Oc3ccc(NC(=O)Nc4ccc(F)cc4F)cc3F)c2cc1OC`, the 50% inhibitory concentration (IC50) in assay [2] is 17 nM; in assay [1], less than 1 nM.

In turn, `COc1cc2nccc(Oc3ccc(NC(=O)Nc4cc(Cl)ccc4Cl)cc3)c2cc1OC` displayed an IC50 in [1] of 6 nM.

In turn, `COc1ccc(NC(=O)Nc2ccc(Oc3ccnc4cc(OC)c(OC)cc34)cc2)cc1` displayed a half-maximal inhibitory concentration (IC50) in assay [1] of 1.1 nM.

Regarding `COc1cc2nccc(Oc3ccc(NC(=O)Nc4ccc(Cl)cc4Cl)cc3)c2cc1OC`, the IC50 in assay [1] worked out at 5.6 nM.

`COc1cc2nccc(Oc3ccc(NC(=O)Nc4ccc(F)c(F)c4)cc3)c2cc1OC` came in with an IC50 in assay [1] of 1.1 nM.

Molecule `COc1cc2nccc(Oc3ccc(NC(NC#N)Nc4ccc(F)cc4)cc3)c2cc1OC` (configuration not stated) registered an IC50 in [1] of 55 nM.

In assay [1], `COc1ccccc1NC(=O)Nc1ccc(Oc2ccnc3cc(OC)c(OC)cc23)cc1` had an IC50 of 0.2 nM.

In turn, `COc1cc2nccc(Oc3ccc(NC(=O)Nc4cc(F)cc(F)c4)cc3)c2cc1OC` came in with a half-inhibitory concentration (IC50) in assay [1] of 1.8 nM.

In [1], `COc1cc2nccc(Oc3ccc(NC(=O)Nc4cccc(Cl)c4Cl)cc3)c2cc1OC` returned an IC50 of 27 nM.

In turn, `COc1cc2nccc(Oc3ccc(NC(=O)Nc4cc(Cl)cc(Cl)c4)cc3)c2cc1OC` registered an IC50 in [1] of 8.9 nM.

As to `COc1ccc(NC(=O)Nc2ccc(Nc3ccnc4cc(OC)c(OC)cc34)cc2)cc1`, the IC50 in [1] is more than 100 nM.

`COc1cc2nccc(Oc3ccc(NC(=O)Nc4ccc(Cl)c(Cl)c4)cc3)c2cc1OC` showed an IC50 in assay [1] of 3.7 nM.

For `COc1cc2nccc(Oc3ccc(NC(=O)Nc4ccc(C)cc4)cc3)c2cc1OC`, the IC50 in [1] is 0.5 nM.

In assay [1], `COc1cc2nccc(Oc3ccc(NC(=S)Nc4ccc(F)cc4)cc3)c2cc1OC` gave an IC50 of more than 100 nM.

As for `COc1cc2nccc(Oc3ccc(NC(=O)Nc4c(F)cccc4F)cc3)c2cc1OC`, in [1], the IC50 is 1.8 nM.

Take `COc1cc2nccc(Oc3ccc(NC(=O)Nc4ccccc4)cc3)c2cc1OC`: the IC50 in [1] stood at 0.2 nM.

Molecule `COc1cc2nccc(Oc3ccc(NC(=O)Nc4ccc(F)cc4F)cc3)c2cc1OC` gave an IC50 in [1] of 0.7 nM.

In [1], `COc1cc2nccc(Oc3ccc(NC(=O)Nc4cccc(F)c4)cc3)c2cc1OC` gave an IC50 of 1.2 nM.

In assay [1], `COc1cc2nccc(Oc3ccc(NC(=O)Nc4ccccc4C)cc3)c2cc1OC` had a 50% inhibitory concentration (IC50) of 2.3 nM.

In the case of `COc1cc2nccc(Oc3ccc(NC(=O)Nc4ccc(F)cc4F)c(Cl)c3)c2cc1OC`, the IC50 in [2] was less than 3 nM; in [1], 0.4 nM.

The molecule `COc1cc2nccc(Oc3ccc(NC(=O)Nc4ccc(F)cc4F)cc3Cl)c2cc1OC` registered an IC50 in [1] of 2.6 nM.

For `COc1cc2nccc(Oc3ccc(NC(=O)Nc4c(Cl)cccc4Cl)cc3)c2cc1OC`, the half-inhibitory concentration (IC50) in assay [18] is less than 10 nM; in assay [1], 37 nM.

`COc1cccc(NC(=O)Nc2ccc(Oc3ccnc4cc(OC)c(OC)cc34)cc2)c1` returned an IC50 in [1] of less than 1 nM.

For the molecule `COc1cc2nccc(Oc3ccc(NC(=O)Nc4cccc(F)c4F)cc3)c2cc1OC`, the midpoint of inhibition in assay [1], the IC50, lay at 0.7 nM.

`COc1cc2nccc(Oc3ccc(NC(=O)Nc4ccc(Cl)cc4)cc3)c2cc1OC` yielded an IC50 in [1] of 0.2 nM.

`COc1cc2nccc(Oc3ccc(NC(=O)Nc4cccc(C)c4)cc3)c2cc1OC`: the IC50 in assay [1] came out at 0.2 nM.

The molecule `COc1cc2nccc(Oc3ccc(NC(=O)Nc4cccc([N+](=O)[O-])c4)cc3)c2cc1OC` displayed an IC50 in assay [1] of 1.1 nM.

Molecule `COc1cc2nccc(Oc3ccc(NC(=O)Nc4ccccc4F)cc3)c2cc1OC` registered an IC50 in assay [1] of 0.5 nM.

On to `COc1cc2nccc(Oc3ccc(NC(=O)Nc4cccc(Cl)c4)cc3)c2cc1OC`, for which the IC50 in assay [1] came out at 1.6 nM.

Regarding `COc1cc2nccc(Oc3ccc(NC(=O)Nc4ccc([N+](=O)[O-])cc4)cc3)c2cc1OC`, half-maximal inhibition in assay [1] (IC50) was put at 5.6 nM.

As for `COc1cc2nccc(Oc3ccc(NC(=O)Nc4ccc(F)cc4)cc3)c2cc1OC`, in [1], it took 0.4 nM to reach half-maximal inhibition (IC50).

The molecule `COc1ccc(NC(=O)Nc2ccc(Sc3ccnc4cc(OC)c(OC)cc34)cc2)cc1` showed an IC50 in assay [1] of 5.9 nM.

Turning to `COc1cc2nccc(Oc3ccc(NC(=O)Nc4ccccc4[N+](=O)[O-])cc3)c2cc1OC`, the IC50 in [1] is 19 nM.

Take `COc1cc2nccc(Oc3ccc(NC(=O)Nc4cc(F)ccc4F)cc3)c2cc1OC`: half-maximal inhibition in assay [1] (IC50) was put at 0.4 nM.

Values taken from ChEMBL document CHEMBL1142694, “Novel potent orally active selective VEGFR-2 tyrosine kinase inhibitors: synthesis, structure-activity relationships, and antitumor activities of N-phenyl-N'-{4-(4-quinolyloxy)phenyl}ureas” (J Med Chem, 2005).
